In ChEMBL document CHEMBL4261570, “Design, Synthesis and Preliminary Antimicrobial Evaluation of N-Alkyl Chain Tethered C-5 Functionalized Bis-Isatins” (Medchemcomm, 2017):
Active and inactive are the calls of the source. The rule behind the calls is not given here.

What was measured:
Trichomonas vaginalis [1] = assay: Antiparasitic activity against Trichomonas vaginalis assessed as parasite growth inhibition after 24 hrs by hemacytometer; assay type: functional, organism-based
Method in brief: (§1)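 G3 strain cultured in TYM Diamond's medium in 15 mL tubes, with compound in DMSO. Controls were untreated and 0.1% DMSO. After 24 h, cells were counted by hemacytometer and normalized to the DMSO controls. Screening was at 50 μM. IC50 came from titrations of 5–40 μM with variable-slope regression, 4 independent trials on different days, and was then re-confirmed.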

Giardia intestinalis [2] = assay: Antiparasitic activity against Giardia lamblia WB trophozoites assessed as parasite growth inhibition at 50 uM after 48 hrs by ATP bioluminescence-based CellTiter-Glo luminescent cell viability assay relative to control; assay type: functional; conditions: Giardia duodenalis; for inhibition of growth at 50 µM: read-out: GI
Method in brief: (§2)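 Trophozoites kept axenically in TYI-S-33 with penicillin and streptomycin. Each well held 5000 trophozoites and was incubated 48 h at 37 °C under anaerobic conditions in a GasPak pouch. Read-out was CellTiter-Glo ATP luminescence. Controls were 0.5% DMSO vehicle and 30 μM metronidazole. Primary screen at 50 μM in duplicate; hits were those above 50% inhibition. EC50 came from triplicate 8-point series (0.39–50 μM) and dose-response curves.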

[3] = test system: Lacticaseibacillus rhamnosus; assay: Toxicity in Lactobacillus rhamnosus ATCC 53103 at 100 uM measured after overnight incubation by disc diffusion method; assay type: organism-based, GG; conditions: in vivo
Method in brief: (§3)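 Grown in Lactobacilli MRS at 37 °C under anaerobic conditions. Blank 6 mm discs were soaked 20 min at room temperature in a 100 μM working dilution in medium. Discs were placed on streaked agar alongside DMSO vehicle and antibiotic discs (levofloxacin, gentamicin), incubated overnight at 37 °C, and zones of inhibition measured in mm.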

Escherichia coli = assay: Toxicity in Escherichia coli K-12 MG1655 at 100 uM measured after overnight incubation by disc diffusion method; assay type: organism-based, K-12 substr. MG1655; conditions: in vivo
Method in brief: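 Grown in Luria broth at 37 °C under aerobic conditions. Blank 6 mm discs were soaked 20 min at room temperature in a 100 μM working dilution in medium. Discs were placed on streaked agar alongside DMSO vehicle and antibiotic discs (levofloxacin, gentamicin), incubated overnight at 37 °C, and inhibition zones measured in mm.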

Entamoeba histolytica = assay: Antiparasitic activity against Entamoeba histolytica HM-1:IMSS trophozoites assessed as parasite growth inhibition at 50 uM after 48 hrs by ATP bioluminescence-based CellTiter-Glo luminescent cell viability assay relative to control; assay type: functional; conditions: for inhibition of growth at 50 µM: read-out: GI; method in brief: as §2
[4] = test system: Limosilactobacillus reuteri; assay: Toxicity in Lactobacillus reuteri ATCC 23272 at 100 uM measured after overnight incubation by disc diffusion method; assay type: organism-based; conditions: in vivo; method in brief: as §3
Trichomonas vaginalis [5] = assay: Antiparasitic activity against Trichomonas vaginalis assessed as parasite growth inhibition at 50 uM after 24 hrs by hemacytometer relative to control; assay type: functional; conditions: read-out: GI; method in brief: as §1
[6] = test system: Lactobacillus acidophilus; assay: Toxicity in Lactobacillus acidophilus ATCC 43560 at 100 uM measured after overnight incubation by disc diffusion method; assay type: organism-based; conditions: in vivo; method in brief: as §3
Naegleria fowleri = assay: Antiparasitic activity against Naegleria fowleri KUL trophozoites assessed as parasite growth inhibition after 48 hrs by ATP bioluminescence-based CellTiter-Glo luminescent cell viability assay; assay type: functional, organism-based
Method in brief: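 Strain KUL trophozoites cultured axenically in Nelson's medium with 10% FBS at 37 °C. Each well held 10 000 trophozoites, incubated under aerobic conditions without the anaerobe pouch. Read-out was CellTiter-Glo luminescence. Positive control was 50 μM amphotericin B. Hits were serially diluted in triplicate, 8 points from 0.39 to 50 μM, and EC50 was taken from dose-response curves.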

Saccharomyces cerevisiae [7] = assay: Antifungal activity against Saccharomyces cerevisiae BY4741 assessed as fungal growth at 500 uM after 24 hrs by microtiter plate liquid bioassay (reference value: 100%); assay type: functional
Saccharomyces cerevisiae [8] = assay: Antifungal activity against Saccharomyces cerevisiae BY4741 assessed as fungal growth at 500 uM after 48 hrs by microtiter plate liquid bioassay (reference value: 100%); assay type: functional
Aspergillus parasiticus [9] = assay: Antifungal activity against Aspergillus parasiticus NRRL5862 assessed as fungal growth at 500 uM after 24 hrs by microtiter plate liquid bioassay (reference value: 100%); assay type: functional
Method in brief: (§4)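 A. parasiticus grown at 35 °C on PDA. Liquid assay in RPMI 1640, 3 × 104 to 5 × 10^4 CFU per mL, triplicate wells, 35 °C. Compounds in DMSO (<2% in media). No-treatment wells carry matched DMSO. Wells scored visually 0–4 versus the no-treatment control: 0 clear, 1 25%, 2 50%, 3 75%, 4 no reduction. Scoring follows CLSI M38-A.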

Aspergillus parasiticus [10] = assay: Antifungal activity against Aspergillus parasiticus NRRL5862 assessed as fungal growth at 500 uM after 48 hrs by microtiter plate liquid bioassay (reference value: 100%); assay type: functional; method in brief: as §4
Saccharomyces cerevisiae [11] = assay: Antifungal activity against Saccharomyces cerevisiae BY4741 assessed as decrease in fungal survival at 500 uM after 48 to 72 hrs by YPD plate-based assay; assay type: functional, organism-based
Method in brief: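 At the end of the 500 μM SG-liquid microtiter assay, the entire well contents were spread onto YPD recovery plates. Plates were cultured a further 48 to 72 h at 30 °C to judge fungal survival.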

Giardia intestinalis [12] = assay: Antiparasitic activity against Giardia lamblia WB trophozoites assessed as parasite growth inhibition after 48 hrs by ATP bioluminescence-based CellTiter-Glo luminescent cell viability assay; assay type: functional, organism-based; conditions: Giardia duodenalis; method in brief: as §2

SMILES	IC50 (Trichomonas vaginalis [1]) [µM]	growth inhibition (GI) (Giardia intestinalis [2])	Activity [3]	Activity (Escherichia coli)	growth inhibition (GI) (Entamoeba histolytica)	Activity [4]	inhibition of growth at 50 µM (Trichomonas vaginalis [5]) [%]	Activity [6]	IC50 (Naegleria fowleri) [µM]	Activity (Saccharomyces cerevisiae [7]) [%]	Activity (Saccharomyces cerevisiae [8]) [%]	Activity (Aspergillus parasiticus [9])	Activity (Aspergillus parasiticus [10]) [%]	Activity (Saccharomyces cerevisiae [11])	inhibition of growth at 50 µM (Giardia intestinalis [2]) [%]	IC50 (Giardia intestinalis [12]) [µM]	inhibition of growth at 50 µM (Entamoeba histolytica) [%]
O=C1C(=O)N(CCCCN2C(=O)C(=O)c3cc(Br)ccc32)c2ccccc21	25	inactive	Non-Toxic	Non-Toxic	inactive	Non-Toxic	100	Non-Toxic									
CCCCCCCCCCCCCCCCOP(=O)([O-])OCC[N+](C)(C)C [MILTEFOSINE]									54.5								
O=C1C(=O)N(CCCCCN2C(=O)C(=O)c3cc(F)ccc32)c2ccccc21		inactive	Non-Toxic	Non-Toxic	inactive	Non-Toxic	100	Non-Toxic	27.3	50	75	100%	100				
O=C1C(=O)N(CCCCCCCCBr)c2ccccc21			Non-Toxic	Non-Toxic	inactive	Non-Toxic	100	Non-Toxic		0	0	75 - 100%	100	inactive	100	18.4	
O=C1C(=O)N(CCCCCCBr)c2ccccc21			Non-Toxic	Non-Toxic	inactive	Non-Toxic	86.6	Non-Toxic		0	0	75 - 100%	100	inactive	98.9	24.4	
O=C1C(=O)N(CCCCBr)c2ccccc21			Non-Toxic	Non-Toxic		Non-Toxic	89.8	Non-Toxic	14.5	0	50	75 - 100%	100		20.9		8.47
O=C1C(=O)N(CCCN2C(=O)C(=O)c3cc(F)ccc32)c2ccccc21	12.5		Non-Toxic	Non-Toxic	inactive	Non-Toxic	100	Non-Toxic							100	28.8	
O=C1C(=O)N(CCBr)c2ccccc21			Non-Toxic	Non-Toxic		Non-Toxic	62.5	Non-Toxic	23.6	25	75	75 - 100%	100		47.2		7.23
C[C@@H]1[C@H](O)[C@@H](C)/C=C/C=C/C=C/C=C/C=C/C=C/C=C/[C@H](O[C@@H]2O[C@H](C)[C@@H](O)[C@H](N)[C@@H]2O)C[C@@H]2O[C@](O)(C[C@@H](O)C[C@@H](O)[C@H](O)CC[C@@H](O)C[C@@H](O)CC(=O)O[C@H]1C)C[C@H](O)[C@H]2C(=O)O [AMPHOTERICIN B]									0.2								
O=C1C(=O)N(CCCCCCN2C(=O)C(=O)c3cc(Cl)ccc32)c2ccccc21			Non-Toxic	Non-Toxic	inactive	Non-Toxic	93.9	Non-Toxic							94.5	31.5	
O=C1C(=O)N(CCN2C(=O)C(=O)c3cc(Cl)ccc32)c2ccccc21	15		Non-Toxic	Non-Toxic		Non-Toxic	78.8	Non-Toxic	28.3	25	50	100%	100		3.82		73.6
O=C1C(=O)N(CCCN2C(=O)C(=O)c3cc(Br)ccc32)c2ccccc21	3.72		Non-Toxic	Non-Toxic	inactive	Non-Toxic	100	Non-Toxic		25	50	100%	100		19.3		
O=C1C(=O)N(CCCCCN2C(=O)C(=O)c3cc(Cl)ccc32)c2ccccc21			Non-Toxic	Non-Toxic		Non-Toxic	100	Non-Toxic	14.8						100	23.9	100
O=C1C(=O)N(CCCCCCCCN2C(=O)C(=O)c3ccccc32)c2ccccc21			Non-Toxic	Non-Toxic		Non-Toxic	30.3	Non-Toxic							80.7	38	100
